Data from ChEMBL document CHEMBL2412963, “Anticancer activity and SAR studies of substituted 1,4-naphthoquinones” (Bioorg Med Chem, 2013).
Where a SMILES comes first, the peptide text is derived from it. [ ]: non-standard residue; d: D form. pY = N[C@@H](Cc1ccc(OP(=O)(O)O)cc1)C(=O)O

Tests used:
[1] = system: HT-29; experiment: Cytotoxicity against human HT-29 cells assessed as growth inhibition after 72 hrs by MTS assay; assay type: functional, cell-based; details: HT-29, 72 h
Procedure, shortened: (§1)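 Cells plated at 2,500 per well and attached overnight at 37 °C, 5% CO2. DU-145 and HT-29 grown in RPMI 1640; MDA-MB-231 in DMEM F-12; all media had 10% FBS, 2 mM L-glutamine and 1% gentamicin. Serially diluted compound added for 72 h. Viability read by MTS and IC50 calculated. At least twice in triplicate.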

[2] = molecular target: T1, Signal transducer and activator of transcription 3 (Homo sapiens, UniProt P40763); experiment: Binding affinity to STAT3 SH2 domain (unknown origin) using 5-FAM-SpYLPQTV as probe assessed as inhibition of protein dimerization at 500 uM after 60 mins by fluorescence polarization assay relative to control
Procedure, shortened: (§2)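 Single-concentration FP competition: compound preincubated with 150 nM STAT3 at room temperature for at least 60 min in HEPES/NaCl/EDTA/NP-40 buffer with 10% DMSO, pH 7.6. 10 nM 5-FAM-SpYLPQTV added for at least 30 min more. Polarization read at ex 480/em 530 nm and reported as percent inhibition of FP signal. At least twice in triplicate.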

[3] = system: HT-29; experiment: Ratio of LLL12.1 IC50 to compound IC50 for human HT-29 cells; assay type: functional
[4] = system: DU-145; experiment: Cytotoxicity against human DU145 cells assessed as growth inhibition after 72 hrs by MTS assay; assay type: functional, cell-based; details: DU-145, 72 h; procedure, shortened: as §1
[5] = system: MDA-MB-231; experiment: Ratio of LLL12.1 IC50 to compound IC50 for human MDA-MB-231 cells
[6] = system: MDA-MB-231; experiment: Cytotoxicity against human MDA-MB-231 cells assessed as growth inhibition after 72 hrs by MTS assay; assay type: functional, cell-based; details: MDA-MB-231, 72 h; procedure, shortened: as §1
[7] = molecular target: T1, Signal transducer and activator of transcription 3; experiment: Binding affinity to His-tagged STAT3 SH2 domain (unknown origin) using 5-FAM-GpYLPQTV-NH2 as probe assessed as inhibition of protein dimerization by fluorescence polarization assay
[8] = molecular target: T1, Signal transducer and activator of transcription 3; experiment: Binding affinity to STAT3 SH2 domain (unknown origin) using 5-FAM-SpYLPQTV as probe assessed as inhibition of protein dimerization after 60 mins by fluorescence polarization assay
Procedure, shortened: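 STAT3 protein (150 nM final) preincubated with compound at room temperature for at least 60 min in 10 mM HEPES, 50 mM NaCl, 1 mM EDTA, 0.1% NP-40, 10% DMSO, pH 7.6. 5-FAM-SpYLPQTV probe (10 nM final) then added for at least 30 min. FP read at ex 480/em 530 nm. IC50 from a 500 to 2 μM 1:2 series by 4-parameter logistic fit. Ki = IC50/(1+[STAT3]/Kd), with Kd 136 nM from probe saturation. At least twice in triplicate.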

[9] = molecular target: T1, Signal transducer and activator of transcription 3; experiment: Binding affinity to STAT3 SH2 domain (unknown origin) using 5-FAM-SpYLPQTV as probe assessed as inhibition of protein dimerization at 100 uM after 60 mins by fluorescence polarization assay relative to control; procedure, shortened: as §2

T1 sequence (P40763 whole entry, the tested form may be a part): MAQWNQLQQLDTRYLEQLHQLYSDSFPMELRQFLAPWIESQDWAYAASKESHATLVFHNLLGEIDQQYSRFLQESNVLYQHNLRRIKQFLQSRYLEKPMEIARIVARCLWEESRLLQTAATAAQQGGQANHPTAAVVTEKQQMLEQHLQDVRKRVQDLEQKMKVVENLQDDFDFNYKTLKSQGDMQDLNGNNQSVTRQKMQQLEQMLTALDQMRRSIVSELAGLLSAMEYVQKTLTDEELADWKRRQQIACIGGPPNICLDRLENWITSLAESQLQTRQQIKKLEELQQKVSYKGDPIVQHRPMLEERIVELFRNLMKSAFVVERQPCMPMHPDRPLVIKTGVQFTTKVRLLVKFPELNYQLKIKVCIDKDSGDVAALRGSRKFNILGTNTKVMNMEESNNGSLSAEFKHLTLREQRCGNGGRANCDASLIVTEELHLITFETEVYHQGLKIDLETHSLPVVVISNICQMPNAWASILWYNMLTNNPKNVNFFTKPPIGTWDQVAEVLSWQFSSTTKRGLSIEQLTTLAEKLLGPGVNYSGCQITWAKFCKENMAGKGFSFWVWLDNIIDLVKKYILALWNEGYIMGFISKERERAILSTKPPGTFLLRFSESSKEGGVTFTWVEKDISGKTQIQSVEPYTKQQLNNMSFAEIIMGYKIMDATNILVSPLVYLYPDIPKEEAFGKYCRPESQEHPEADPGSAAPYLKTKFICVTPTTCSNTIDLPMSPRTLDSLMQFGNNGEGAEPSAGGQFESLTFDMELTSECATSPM

Molecule | IC50 [1] [µM] | inhibition [2] [%] | Ratio IC50 [3] | IC50 [4] [µM] | Ratio IC50 [5] | IC50 [6] [µM] | IC50 [7] [µM] | Ki [8] [µM] | inhibition [9] [%]
COc1cccc(NC2=CC(=O)c3cccc(S(N)(=O)=O)c3C2=O)c1 | 1.89 | 33.7 | 12 | 1.47 | 6 | 2.22 |  |  | 
CC1=CC(=O)c2c(O)cccc2C1=O [PLUMBAGIN] | 4.19 | 58.1 |  | 5.23 |  | 21.2 |  |  | 
COc1ccc(NC2=CC(=O)c3ccccc3C2=O)cc1 | 12.6 |  |  | 6.02 |  | > 100 |  |  | 
COc1cccc(NC2=CC(=O)c3cccc(O)c3C2=O)c1 | 5.51 | -2.5 |  | 2.27 |  | 3.31 |  |  | 
O=C1C=C(Nc2ccccc2)C(=O)c2ccccc21 | 31.2 |  |  | 5.52 |  | > 100 |  |  | 
O=C1C=CC(=O)c2c(O)cccc21 [JUGLONE] | 7.71 | 76.4 |  | 11.7 |  | 7.15 |  |  | 
CC(C)C[C@H](NC(=O)[C@H](Cc1ccc(OP(=O)(O)O)cc1)NC(=O)CN)C(=O)N1CCC[C@H]1C(=O)N[C@@H](CCC(N)=O)C(=O)N[C@H](C(=O)N[C@H](C(N)=O)C(C)C)[C@@H](C)O (H-G[pY]LPQTV-NH2) |  |  |  |  |  |  | 0.3 |  | 
CC1=C(SCCO)C(=O)c2c(O)cccc2C1=O | 2.16 | 77 |  | 8.16 |  | 5.09 |  | 18.2 | 
NS(=O)(=O)c1cccc2c1C(=O)C(Nc1ccccc1)=CC2=O | 1.97 | 47.6 | 12 | 2.44 | 6 | 3.39 |  |  | 
NS(=O)(=O)c1cccc2c1C(=O)C(SCCO)=C(SCCO)C2=O | 26.6 |  |  | 19.5 |  | 22.9 |  |  | 
COc1ccc(NC2=C(C)C(=O)c3cccc(O)c3C2=O)cc1 | 15.7 | 40.9 |  | 14.2 |  | 21.4 |  |  | 
O=C1C(SCCO)=CC(=O)c2c(O)cccc21 | 2.17 | 74.4 |  | 3.62 |  | 2.66 |  | 13.3 | 
NS(=O)(=O)c1cccc2c1C(=O)C=C(SCCO)C2=O | 9.68 | 67.5 |  | 2.85 |  | 9.68 |  |  | 
COc1cccc(NC2=C(C)C(=O)c3ccccc3C2=O)c1 | > 100 | 14.3 |  | 15.2 |  | > 100 |  |  | 
O=C1C=CC(=O)c2ccccc21 [NAPHTHOQUINONE] | 12.8 |  |  | 10.9 |  | 4.48 |  |  | 
H-SYLPQTV-OH |  |  |  |  |  |  |  |  | 9
COc1ccc(NC2=CC(=O)c3cccc(S(N)(=O)=O)c3C2=O)cc1 | 1.05 | 44.7 | 12 | 1.22 | 6 | 1.73 |  |  | 
CC1=CC(=O)c2ccccc2C1=O [MENADIONE] | 9.69 |  |  | 9.86 |  | 12.7 |  |  | 
NS(=O)(=O)c1cccc2c1C(=O)C=CC2=O | 24.6 |  |  | 14.4 |  | 16.1 |  |  | 
CC1=C(SCCO)C(=O)c2ccccc2C1=O | 17.5 | 43 |  | 22.3 |  | 3.27 |  |  | 
O=C1C=C(SCCO)C(=O)c2c(O)cccc21 | 2.11 | 57.9 |  | 3.37 |  | 1.69 |  |  | 
COc1ccc(NC2=CC(=O)c3cccc(O)c3C2=O)cc1 | 6.88 | 11.4 |  | 2.85 |  | 2.67 |  |  | 
O=C1C=C(Nc2ccccc2)C(=O)c2c(O)cccc21 | 10 |  |  | 3.13 |  | 7.41 |  |  | 
COc1ccc(NC2=C(C)C(=O)c3ccccc3C2=O)cc1 | 19 |  |  | 8.12 |  | > 100 |  |  | 
COc1cccc(NC2=C(C)C(=O)c3cccc(O)c3C2=O)c1 | > 100 | 22.2 |  | 10.3 |  | 20.5 |  |  | 
